Several values for one entry are separate records, joined by “and”; a condition that tells them apart may be missing. Identical values can stand only once.
Experiments:
[1] = molecular target: DNA topoisomerase 2-alpha (Homo sapiens) (UniProt P11388); assay: Inhibition of human DNA topoisomerase-2a-mediated relaxation of supercoiled DNA pBR322 at 100 uM after 4 hrs using ethidium bromide staining by agarose gel electrophoresis analysis
How it was run: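 Supercoiled pBR322 (200 ng) incubated with human topo IIα (1 unit) ± compound for 30 min at 30 °C. Buffer: 10 mM Tris-HCl pH 7.9, 50 mM NaCl, 50 mM KCl, 5 mM MgCl2, 1 mM EDTA, 1 mM ATP, BSA. Stopped with EDTA. 1% agarose gel run at 25 V for 4 h in TAE, ethidium bromide stain, supercoiled DNA quantified by UV imaging.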

[2] = molecular target: T1, DNA topoisomerase 1 (Homo sapiens) (UniProt P11387); assay: Inhibition of recombinant human DNA topoisomerase-1-mediated relaxation of supercoiled DNA pBR322 at 100 uM after 7 hrs using ethidium bromide staining by agarose gel electrophoresis analysis
T1 sequence (whole entry): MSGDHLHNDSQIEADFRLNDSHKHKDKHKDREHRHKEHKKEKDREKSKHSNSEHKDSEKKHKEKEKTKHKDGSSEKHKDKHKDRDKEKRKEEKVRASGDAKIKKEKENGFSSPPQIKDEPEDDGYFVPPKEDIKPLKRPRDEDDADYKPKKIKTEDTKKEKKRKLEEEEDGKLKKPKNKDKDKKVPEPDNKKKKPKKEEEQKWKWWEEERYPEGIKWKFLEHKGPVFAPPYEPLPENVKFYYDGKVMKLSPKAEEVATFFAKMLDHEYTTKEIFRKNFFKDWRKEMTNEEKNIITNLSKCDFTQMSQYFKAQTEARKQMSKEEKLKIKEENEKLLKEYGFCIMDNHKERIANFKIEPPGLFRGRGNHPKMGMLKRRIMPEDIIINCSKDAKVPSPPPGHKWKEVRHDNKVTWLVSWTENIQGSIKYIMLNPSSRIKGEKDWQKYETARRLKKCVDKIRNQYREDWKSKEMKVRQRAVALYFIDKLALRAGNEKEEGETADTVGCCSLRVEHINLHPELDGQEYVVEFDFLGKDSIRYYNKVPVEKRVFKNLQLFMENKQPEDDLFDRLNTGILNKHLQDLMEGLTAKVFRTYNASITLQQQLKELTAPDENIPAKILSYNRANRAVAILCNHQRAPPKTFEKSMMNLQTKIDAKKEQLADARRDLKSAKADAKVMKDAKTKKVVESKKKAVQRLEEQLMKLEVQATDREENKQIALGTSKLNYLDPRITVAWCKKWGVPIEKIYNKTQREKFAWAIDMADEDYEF
How it was run: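 pBR322 (100 ng) incubated with recombinant human topo I (0.4 units) ± compound for 30 min at 37 °C. Buffer: 10 mM Tris-HCl pH 7.9, 150 mM NaCl, 0.1% BSA, 1 mM spermidine, 5% glycerol. Quenched with sarcosyl stop solution. 1% agarose gel run at 15 V for 7 h in TAE, ethidium bromide stain, supercoiled DNA quantified under UV.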

[3] = test system: DU-145; assay: Cytotoxicity against human DU145 cells after 2 days; type: functional, cell-based
How it was run: (§1)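 Cells seeded at 2-4 × 10^4 per well in medium with 10% FBS and incubated overnight at 37 °C, 5% CO2. Graded compound concentrations added on day 2. CCK-8 reagent added on day 4 for a further 4 h, absorbance read at 450 nm. IC50 from a four-parameter logistic fit; mean ± S.D. of three experiments run in triplicate.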

[4] = Cytotoxicity against human HCT15 cells after 2 days; type: functional, cell-based, HCT-15; how it was run: as §1
[5] = test system: T47D; assay: Cytotoxicity against human T47D cells after 2 days; type: functional, cell-based; how it was run: as §1
[6] = Cytotoxicity against human MCF10A cells after 2 days; type: cell-based, MCF-10A; how it was run: as §1

Chain of DNA topoisomerase 2-alpha (Homo sapiens) (P11388 whole entry): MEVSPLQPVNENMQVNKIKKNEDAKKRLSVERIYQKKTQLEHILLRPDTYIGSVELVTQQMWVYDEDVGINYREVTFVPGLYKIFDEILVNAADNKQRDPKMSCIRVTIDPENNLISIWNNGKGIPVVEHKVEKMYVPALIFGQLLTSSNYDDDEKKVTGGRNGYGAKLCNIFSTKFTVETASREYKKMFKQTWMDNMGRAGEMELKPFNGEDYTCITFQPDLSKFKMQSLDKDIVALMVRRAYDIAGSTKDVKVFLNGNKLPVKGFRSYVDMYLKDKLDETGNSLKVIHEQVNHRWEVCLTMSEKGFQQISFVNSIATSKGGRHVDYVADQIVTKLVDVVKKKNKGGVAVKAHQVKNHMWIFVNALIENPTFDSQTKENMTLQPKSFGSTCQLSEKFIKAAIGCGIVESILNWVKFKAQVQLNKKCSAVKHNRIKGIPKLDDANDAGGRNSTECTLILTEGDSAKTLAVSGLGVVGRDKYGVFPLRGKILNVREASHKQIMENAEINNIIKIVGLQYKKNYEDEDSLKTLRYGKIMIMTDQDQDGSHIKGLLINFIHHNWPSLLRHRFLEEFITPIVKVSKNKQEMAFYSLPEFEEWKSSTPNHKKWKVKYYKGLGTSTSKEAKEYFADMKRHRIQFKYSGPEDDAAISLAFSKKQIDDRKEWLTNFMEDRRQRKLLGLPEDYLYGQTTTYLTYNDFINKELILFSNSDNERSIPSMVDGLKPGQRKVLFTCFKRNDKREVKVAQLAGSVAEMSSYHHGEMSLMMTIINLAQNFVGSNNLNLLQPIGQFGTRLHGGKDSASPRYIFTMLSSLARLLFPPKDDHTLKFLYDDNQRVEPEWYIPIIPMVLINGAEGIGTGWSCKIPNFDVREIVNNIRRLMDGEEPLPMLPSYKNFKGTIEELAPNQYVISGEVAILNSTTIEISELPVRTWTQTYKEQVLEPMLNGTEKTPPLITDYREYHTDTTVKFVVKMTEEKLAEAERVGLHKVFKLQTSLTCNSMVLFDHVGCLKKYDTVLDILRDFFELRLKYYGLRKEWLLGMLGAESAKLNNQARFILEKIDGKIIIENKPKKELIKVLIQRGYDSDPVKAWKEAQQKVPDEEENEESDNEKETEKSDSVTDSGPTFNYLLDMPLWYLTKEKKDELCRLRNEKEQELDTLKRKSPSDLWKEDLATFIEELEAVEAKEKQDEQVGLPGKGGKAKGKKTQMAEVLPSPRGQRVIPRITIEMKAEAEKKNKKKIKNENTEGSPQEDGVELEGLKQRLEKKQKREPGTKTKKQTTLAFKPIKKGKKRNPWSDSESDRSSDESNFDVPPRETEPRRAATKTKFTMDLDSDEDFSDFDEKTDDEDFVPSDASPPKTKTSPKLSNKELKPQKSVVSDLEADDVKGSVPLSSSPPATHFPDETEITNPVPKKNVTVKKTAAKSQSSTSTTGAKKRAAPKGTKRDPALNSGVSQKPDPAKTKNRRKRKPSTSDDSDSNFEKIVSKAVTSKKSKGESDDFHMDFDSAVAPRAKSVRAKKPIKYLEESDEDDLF

Compound | inhibition [1] | inhibition [2] | IC50 ([3]; Homo sapiens, DU-145, 48 h) | IC50 ([4]; hct-15) | IC50 ([5]; t47d) | IC50 ([6]; Homo sapiens, MCF-10A, 48 h) | IC50 ([5]; Homo sapiens, T47D, 48 h) | IC50 ([4]; Homo sapiens, HCT-15, 48 h) | IC50 ([3]; du-145) | IC50 ([6]; mcf-10a)
CCN1CCN(c2nc(-c3cccs3)cc3ccccc23)CC1 | 3.2% and 9.1% | 2.6% and 15% |  |  |  |  |  |  |  | 
Cc1ccc2c(N3CCCCC3)nc(-c3cccs3)cc2c1 [listing 1 of 2 here] |  |  | > 50 µM | 5.45 µM | 2.56 µM | > 50 µM |  |  |  | 
Cc1ccc2cc(-c3cccs3)nc(N3CCN(C)CC3)c2c1 [listing 1 of 2 here] |  |  | 16.2 µM | 1.64 µM | 1.96 µM | 11.6 µM |  |  |  | 
Cc1ccc2c(N3CCN(C)CC3)nc(-c3cccs3)cc2c1 [listing 1 of 3 here] |  |  | 33 µM | 4.37 µM |  | 13.3 µM | 9.35 µM |  |  | 
Cc1cccc2c(N=[N+]=[N-])nc(-c3cccs3)cc12 | 4.8% | 2.1% | > 50 µM |  |  | > 50 µM | > 50 µM | > 50 µM |  | 
Cc1ccc2c(N3CCN(C)CC3)nc(-c3cccs3)cc2c1 [listing 2 of 3 here] |  |  |  |  | 18.4 µM |  |  | 3.19 µM | 40 µM | 14.9 µM
CN1CCN(c2nc(-c3cccs3)cc3ccccc23)CC1 [listing 1 of 3 here] | 0% | 80.8% and 97.5% |  |  |  |  |  |  |  | 
CCN1CCN(c2nc(-c3cccs3)cc3ccc(C)cc23)CC1 [listing 1 of 2 here] |  |  |  | 7.71 µM |  | 42.9 µM | 2.84 µM |  | 31.1 µM | 
Cc1ccc2c(N3CCOCC3)nc(-c3cccs3)cc2c1 [listing 1 of 2 here] |  |  | > 50 µM |  |  |  | 6.76 µM | 7.58 µM |  | > 50 µM
CC[C@@]1(O)C(=O)OCc2c1cc1n(c2=O)Cc2cc3ccccc3nc2-1 [CAMPTOTHECIN] |  |  | 4.01 µM |  |  | 0.27 µM | 0.28 µM | 10.1 µM |  | 
Cc1ccc2c(N3CCN(C)CC3)nc(-c3cccs3)cc2c1 [listing 3 of 3 here] | 0% | 5.1% and 11.2% |  |  |  |  |  |  |  | 
Cc1ccc2c(N3CCOCC3)nc(-c3cccs3)cc2c1 [listing 2 of 2 here] |  |  |  | 7.79 µM | 7.88 µM | 48.7 µM |  |  |  | 
COc1cc([C@@H]2c3cc4c(cc3[C@@H](O[C@@H]3O[C@@H]5CO[C@@H](C)O[C@H]5[C@H](O)[C@H]3O)[C@H]3COC(=O)[C@H]23)OCO4)cc(OC)c1O [ETOPOSIDE] |  |  |  |  |  | 12.2 µM | 2.57 µM | 9.45 µM |  | 
c1csc(-c2cc3ccccc3c(N3CCOCC3)n2)c1 [listing 1 of 2 here] |  |  | 47 µM |  |  |  | 14.8 µM | 14.7 µM |  | 
c1csc(-c2cc3ccccc3c(N3CCCCC3)n2)c1 [listing 1 of 2 here] |  |  |  | 1.04 µM | 7.26 µM |  |  |  |  | 
CCN1CCN(c2nc(-c3cccs3)cc3ccc(C)cc23)CC1 [listing 2 of 2 here] |  |  | 29.4 µM | 3.63 µM | 4.15 µM |  |  |  |  | 43.1 µM
Cc1ccc2cc(-c3cccs3)nc(N3CCN(C)CC3)c2c1 [listing 2 of 2 here] |  |  |  |  |  |  | 1.02 µM | 1.04 µM | 24.7 µM | 20.9 µM
Cc1ccc2c(N3CCCCC3)nc(-c3cccs3)cc2c1 [listing 2 of 2 here] |  |  |  | 1.88 µM | 8.03 µM |  |  |  |  | 
Cc1ccc2cc(-c3cccs3)nc(N3CCOCC3)c2c1 [listing 1 of 2 here] |  |  |  | 9.52 µM | 7.63 µM |  |  |  | 48.3 µM | 49.1 µM
Cc1ccc2cc(-c3cccs3)nc(N3CCCCC3)c2c1 [listing 1 of 2 here] |  |  | > 50 µM | 3.74 µM | 7.38 µM | > 50 µM |  |  |  | 
CCN1CCN(c2nc(-c3cccs3)cc3cc(C)ccc23)CC1 [listing 1 of 2 here] | 0% | 0% |  |  |  |  |  |  |  | 
c1csc(-c2cc3ccccc3c(N3CCCCC3)n2)c1 [listing 2 of 2 here] |  |  | > 50 µM | 3.61 µM | 3.22 µM | > 50 µM |  |  |  | 
CN1CCN(c2nc(-c3cccs3)cc3ccccc23)CC1 [listing 2 of 3 here] |  |  |  | 7.9 µM | 16.1 µM |  |  |  | 44.5 µM | 38.8 µM
Cc1ccc2cc(-c3cccs3)nc(N3CCCCC3)c2c1 [listing 2 of 2 here] |  |  |  | 0.89 µM | 3.02 µM |  |  |  |  | 
CN1CCN(c2nc(-c3cccs3)cc3ccccc23)CC1 [listing 3 of 3 here] |  |  | 40.2 µM | 2.44 µM |  |  | 15.4 µM |  |  | 18.1 µM
Cc1ccc2cc(-c3cccs3)nc(N3CCOCC3)c2c1 [listing 2 of 2 here] |  |  | 47.3 µM |  |  | 35.6 µM | 6.38 µM | 7.58 µM |  | 
Cc1ccc2cc(-c3cccs3)nc(N3CCCN(C)CC3)c2c1 | 8% | 18.3% | 14.7 µM |  |  | 20.6 µM | 1.32 µM | 1.5 µM |  | 
c1csc(-c2cc3ccccc3c(N3CCOCC3)n2)c1 [listing 2 of 2 here] |  |  |  | 21.3 µM | 24.4 µM | > 50 µM |  |  | > 50 µM | 
COc1cccc2c1C(=O)c1c(O)c3c(c(O)c1C2=O)C[C@@](O)(C(=O)CO)C[C@@H]3O[C@H]1C[C@H](N)[C@H](O)[C@H](C)O1 [DOXORUBICIN] |  |  | 4.88 µM |  |  | 0.93 µM | 0.84 µM |  |  | 
CCN1CCN(c2nc(-c3cccs3)cc3cc(C)ccc23)CC1 [listing 2 of 2 here] |  |  |  | 4.4 µM | 17.7 µM | 28.9 µM |  |  | 22.1 µM | 

— ChEMBL document CHEMBL3286131, “Design, synthesis and systematic evaluation of cytotoxic 3-heteroarylisoquinolinamines as topoisomerases inhibitors” (Eur J Med Chem, 2014)
